In ChEMBL document CHEMBL1121685, “Development of new mitomycin C and porfiromycin analogues” (J Med Chem, 1981):

What was measured:
[1] = Therapeutic ratio is expressed as ratio of optimal dose and minimum effective dose; type: ADME; details: mouse; read-out: TR
Procedure, shortened: (§1)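 10⁶ P-388 ascites cells implanted ip in CDF₁ female mice. Six mice per dose, 10 saline-injected controls, and a concurrent mitomycin C reference group. %T/C = median survival time of treated/control × 100. MED is the lowest dose giving %T/C > 125. Therapeutic ratio = optimal dose/MED.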

[2] = test system: Mus musculus; assay: Antitumor activity against P-388 murine leukemia cells in CDF1 female mice after intraperitoneal administration at the specified optimal dose of 25.6 mg/kg; type: functional
[3] = test system: Mus musculus; assay: Minimum effective dose that show activity against P-388 murine leukemia cells in CDF1 female mice, after intraperitoneal administration (optimal dose is 25.6 mg/kg); type: functional; details: P388, ip, read-out: MED; procedure, shortened: as §1
[4] = test system: Mus musculus; assay: Antitumor activity against P-388 murine leukemia cells in CDF1 female mice after intraperitoneal administration at the specified optimal dose of 12.8 mg/kg; type: functional
[5] = test system: Mus musculus; assay: Minimum effective dose that show activity against P-388 murine leukemia cells in CDF1 female mice, after intraperitoneal administration (optimal dose is 12.8 mg/kg); type: functional; details: P388, ip, read-out: MED; procedure, shortened: as §1
[6] = species on record: Mus musculus; assay: Half-wave potential produced by the compound at their optimal dose; type: functional; parameters: unit not given here
[7] = species on record: Mus musculus; assay: Degree of leukopenia produced by compound is assessed form Percent change in white cells on days 5; type: functional
Procedure, shortened: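 BDG₁ male mice received a single ip dose on day 0. The dose series topped out at the LD₅₀ level, or at twice the optimal dose for some agents. Total white blood cell count was taken on days 3, 5 and 7 and expressed as % change from untreated controls. Significance was set at p ≤ 0.05 or p ≤ 0.01.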

| SMILES | selectivity ratio [1] | T/C [2] | minimal effective dose [3] | T/C [4] | minimal effective dose [5] | E1/2 [6] | Change [7] |
| --- | --- | --- | --- | --- | --- | --- | --- |
| COC12[C@@H](COC(N)=O)C3=C(C(=O)C(C)=C(NCc4ccco4)C3=O)N1C[C@@H]1[C@H]2N1C (stereo partly drawn) | 16 | 261% | 1.6 mg/kg | – | – | – | – |
| COC12[C@@H]3N[C@@H]3CN1C1=C(C(=O)C(NCCc3ccccc3)=C(C)C1=O)[C@@H]2COC(N)=O (stereo partly drawn) | – | 194% | 1.6 mg/kg | – | – | – | – |
| C=C(Cl)CNC1=C(C)C(=O)C2=C(C1=O)[C@H](COC(N)=O)C1(OC)[C@@H]3N[C@@H]3CN21 (stereo partly drawn) | 8 | 178% | 3.2 mg/kg | – | – | – | – |
| COC12[C@@H]3N[C@@H]3CN1C1=C(C(=O)C(NCc3cccnc3)=C(C)C1=O)[C@@H]2COC(N)=O (stereo partly drawn) | 4 | – | – | 167% | 3.2 mg/kg | – | – |
| C#CCN(C)C1=C(C)C(=O)C2=C(C1=O)[C@H](COC(N)=O)C1(OC)[C@@H]3N[C@@H]3CN21 (stereo partly drawn) | 16 | – | – | 210% | 0.8 mg/kg | – | – |
| COC12[C@@H]3N[C@@H]3CN1C1=C(C(=O)C(NCCCO)=C(C)C1=O)[C@@H]2COC(N)=O (stereo partly drawn) | 8 | 244% | 3.2 mg/kg | – | – | -0.42 | -43% |
| C=CCNC1=C(C)C(=O)C2=C(C1=O)[C@H](COC(N)=O)C1(OC)[C@H]3[C@@H](CN21)N3C (stereo partly drawn) | 4 | – | – | 189% | 3.2 mg/kg | – | – |
| COC12[C@@H]3N[C@@H]3CN1C1=C(C(=O)C(NCc3ccc(S(N)(=O)=O)cc3)=C(C)C1=O)[C@@H]2COC(N)=O (stereo partly drawn) | 4 | 150% | 6.4 mg/kg | – | – | – | – |
| COC12[C@@H]3N[C@@H]3CN1C1=C(C(=O)C(NCCCCl)=C(C)C1=O)[C@@H]2COC(N)=O (stereo partly drawn) | 2 | – | – | 140% | 6.4 mg/kg | – | – |
